Results taken from ChEMBL document CHEMBL1141909, “3-Arylidene-1-(4-nitrophenylmethylene)-3,4-dihydro-1H-naphthalen-2-ones and related compounds displaying selective toxicity and reversal of multidrug resistance in neoplastic cells” (2005).

What was measured:
[1] = Effect of compound on multidrug resistance in murine L-5178 cells at 40 ug/ml concentration; expressed as fluorescence activity ratio (treated/untreated cells); type: functional, Mus musculus
[2] = Selectivity index of compound towards human malignant cell lines; type: functional
HSC-3 = assay: Concentration for 50% cytotoxicity towards malignant cells expressed in HSC-3 neoplastic cell line; type: functional; details: Homo sapiens
Outline: (§1)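 Human oral squamous carcinoma HSC-2 and HSC-3 and submandibular gland carcinoma HSG cells were grown in DMEM with 10% heat-inactivated FBS. Near-confluent cells were exposed to various compound concentrations for 24 h. Viable cells were read by MTT (absorbance of stained lysate at 540). CC50 came from dose-response curves as the mean of duplicates.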

[3] = Concentration for 50% cytotoxicity towards nonmalignant cells expressed in HGF normal gingival fibroblasts; details: Homo sapiens
[4] = Concentration for 50% cytotoxicity towards malignant cells expressed in HSG neoplastic cell line; type: functional; details: Homo sapiens; outline: as §1
[5] = Effect of compound on multidrug resistance in murine L-5178 cells at 4 ug/ml concentration; expressed as fluorescence activity ratio (treated/untreated cells); type: functional, Mus musculus
[6] = Effect of compound on multidrug resistance in colon320 neoplasm cells at 40 ug/ml concentration; expressed as fluorescence activity ratio (treated/untreated cells); type: functional, Homo sapiens
[7] = Concentration for 50% cytotoxicity towards nonmalignant cells expressed in HPLF normal periodontal ligament fibroblasts; details: Homo sapiens
[8] = Concentration for 50% cytotoxicity towards nonmalignant cells expressed in HPC normal pulp cells; details: Homo sapiens
[9] = Effect of compound on multidrug resistance in colon320 neoplasm cells at 4 ug/ml concentration; expressed as fluorescence activity ratio (treated/untreated cells); type: functional, Homo sapiens
HL-60 = assay: Concentration for 50% cytotoxicity towards malignant cells expressed in HL-60 neoplastic cell line; type: functional; details: Homo sapiens
Outline: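 Human promyelocytic leukaemia HL-60 cells were grown in RPMI1640 with 10% FBS and exposed to various compound concentrations for 24 h. Viable cell number was counted by trypan blue exclusion. CC50 was taken from dose-response curves, mean of duplicate determinations.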

[10] = Concentration for 50% cytotoxicity towards malignant cells expressed in HSC-2 neoplastic cell line; type: functional; details: Homo sapiens; outline: as §1
[11] = Effect of compound on multidrug resistance in murine L-5178 cells at 10 ug/ml concentration; expressed as fluorescence activity ratio (treated/untreated cells); type: functional, Mus musculus

Structure (SMILES) | Effect [1] | SI [2] | CC50 (HSC-3) | CC50 [3] | CC50 [4] | Effect [5] | Effect [6] | CC50 [7] | CC50 [8] | Effect [9] | CC50 (HL-60) | CC50 [10] | Effect [11]
COc1ccc(/C=C2\CC/C(=C\c3ccc([N+](=O)[O-])cc3)C2=O)cc1 | 0.69 | ~1.3 | > 400 µM | > 400 µM | > 400 µM | 0.59 | 0.37 | > 400 µM | > 400 µM | 0.63 | > 400 µM | 63 µM | 
COc1cccc2c1C(=O)c1c(O)c3c(c(O)c1C2=O)C[C@@](O)(C(=O)CO)C[C@@H]3O[C@H]1C[C@H](N)[C@H](O)[C@H](C)O1 [DOXORUBICIN] |  | > 235 | 2.9 µM | 233 µM | 1.9 µM |  |  | > 400 µM | 414 µM |  | 0.47 µM | 0.68 µM | 
COc1cc(/C=C2\CCC/C(=C\c3ccc([N+](=O)[O-])cc3)C2=O)ccc1O | 0.83 | > 44 | 5.2 µM | 165 µM | 11 µM | 1.5 | 1.13 | 171 µM | > 400 µM | 1.98 | 3.4 µM | 2.8 µM | 
COc1ccc(/C=C2\Cc3ccccc3/C(=C\c3ccc([N+](=O)[O-])cc3)C2=O)cc1 | 7.68 | > 17 | 32 µM | > 400 µM | 47 µM | 4.36 | 4.3 | > 400 µM | > 400 µM | 2.22 | 4.4 µM | 11 µM | 
COc1ccc(/C=C2\CCC/C(=C\c3ccc([N+](=O)[O-])cc3)C2=O)cc1 | 0.82 | ~1 | > 400 µM | > 400 µM | > 400 µM | 0.76 | 0.58 | > 400 µM | > 400 µM | 0.5 | > 400 µM | > 400 µM | 
O=C1/C(=C/c2ccc([N+](=O)[O-])cc2)CCC/C1=C\c1ccc2c(c1)OCO2 | 1.23 | ~1.2 | 189 µM | > 400 µM | > 400 µM | 0.91 | 0.59 | 330 µM | 391 µM | 0.67 | > 400 µM | 308 µM | 
COc1cc(/C=C2\CC/C(=C\c3ccc([N+](=O)[O-])cc3)C2=O)cc(OC)c1OC | 6.62 | ~1 | > 400 µM | > 400 µM | > 400 µM | 3.06 | 1.28 | > 400 µM | > 400 µM | 1.96 | > 400 µM | > 400 µM | 
COc1cc(/C=C2\Cc3ccccc3/C(=C\c3ccc([N+](=O)[O-])cc3)C2=O)cc(OC)c1OC | 120 | > 229 | 2.9 µM | > 400 µM | 3 µM | 134 | 13 | > 400 µM | > 400 µM | 10.9 | 0.55 µM | 0.55 µM | 
O=C1/C(=C/c2ccc(O)cc2)CCC/C1=C\c1ccc([N+](=O)[O-])cc1 | 0.97 | ~3.8 | 13 µM | > 400 µM | > 400 µM | 0.94 | 0.6 | > 400 µM | > 400 µM | 1.15 | 4.4 µM | 8.1 µM | 
COc1ccc(/C=C2\Cc3ccccc3/C(=C\c3ccc([N+](=O)[O-])cc3)C2=O)cc1OC | 55.9 | > 159 | 4.2 µM | > 400 µM | 4.4 µM | 44.1 | 11.4 | > 400 µM | > 400 µM | 7.19 | 0.56 µM | 0.92 µM | 
O=C1/C(=C/c2ccc(Cl)cc2)CCC/C1=C\c1ccc([N+](=O)[O-])cc1 | 0.94 | 46 | 4.6 µM | 191 µM | 15 µM | 1.16 | 0.53 | 332 µM | 345 µM | 0.6 | 4.1 µM | 1.5 µM | 
COc1cc(/C=C2\Cc3ccccc3/C(=C\c3ccc([N+](=O)[O-])cc3)C2=O)ccc1O | 123 | 15 | 3.8 µM | 33 µM | 5.8 µM | 51.8 | 6.2 | 21 µM | 83 µM | 3.38 | 0.95 µM | 1.45 µM | 
COc1cc(/C=C2\CCC/C(=C\c3ccc([N+](=O)[O-])cc3)C2=O)cc(OC)c1OC | 75.1 | 95 | 4.7 µM | 336 µM | 8.3 µM | 15.6 | 4.38 | 378 µM | 347 µM | 7.43 | 1.1 µM | 0.76 µM | 
COc1ccc(CCN(C)CCCC(C#N)(c2ccc(OC)c(OC)c2)C(C)C)cc1OC (configuration not stated) [VERAPAMIL] |  |  |  |  |  |  |  |  |  |  |  |  | 38.2
O=C1/C(=C/c2ccc3c(c2)OCO3)Cc2ccccc2/C1=C\c1ccc([N+](=O)[O-])cc1 | 3.87 | > 92 | 7.6 µM | > 400 µM | 5 µM | 3.27 | 2.27 | > 400 µM | > 400 µM | 1.95 | 2.2 µM | 2.6 µM | 
O=C1/C(=C/c2ccc(O)cc2)Cc2ccccc2/C1=C\c1ccc([N+](=O)[O-])cc1 | 39.3 | 12 | 14 µM | 85 µM | 11 µM | 135 | 11.7 | 75 µM | 113 µM | 1.99 | 2.5 µM | 5.2 µM | 
COc1cc(/C=C2/C(=O)/C(=C/c3ccc([N+](=O)[O-])cc3)c3ccccc32)cc(OC)c1OC |  | ~0.6 | > 400 µM | 89 µM | > 400 µM |  |  | > 400 µM | 153 µM |  | 318 µM | 221 µM | 
COc1ccc(/C=C2\CCC/C(=C\c3ccc([N+](=O)[O-])cc3)C2=O)cc1OC | 47.3 | 13 | 4.4 µM | 53 µM | 13 µM | 20.4 | 4.62 | 95 µM | 82 µM | 6.12 | 4.3 µM | 2.3 µM | 
